Read-outs that look alike come from different tables or passages of the source. Each block holds one molecule with its values, some of them ahead of it. No end group written: not given here.
Columns and labels:
actin = assay: Steady state actin critical concentration; type: biochemical; conditions: for steady state critical concentration for actin assembly (Cc): saturating Srv2 or WH2 peptide, actin alone Cc = 0.21
G-actin = assay: Interaction of WH2 peptides with G-actin; type: binding
F-actin [1] = assay: F-actin co-sedimentation; type: binding; conditions: co-sedimentation assays, data not shown
[2] = target: Rabbit skeletal muscle actin, monomeric (G-actin) (rabbit) (UniProt P68135); assay: inhibition of nucleotide exchange on actin
[3] = target: Rabbit skeletal muscle actin, monomeric (G-actin) (rabbit) (UniProt P68135); assay: inhibition of nucleotide exchange on actin; remark: listed apart in the source
[4] = tested on: Cof1-bound ADP-actin monomers; assay: Nucleotide exchange on Cof1-bound ADP-actin monomers; type: biochemical, rabbit
Summary of the method: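 Rabbit muscle ADP-actin (2 μM) was kept in G-buffer without ATP (10 mM Tris pH 7.5, 0.2 mM CaCl2, 0.2 mM DTT). It was mixed with 20 mM Tris pH 8.0, 50 mM NaCl, alone or containing Cof1 and/or varying full-length Srv2 (yeast profilin from E. coli where used), then added to ε-ATP. The fluorescence rise at 350/410 nm was monitored for at least 600 s.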

F-actin [5] = assay: Pi release assay of steady state actin filament turnover in the presence of Cof1; type: biochemical, rabbit; conditions: 8 μM actin, 25°C
Summary of the method: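 Cof1 and full-length Srv2 were premixed with 2 mM MgCl2, 0.5 mM ATP, 50 mM KCl, 0.2 mM MESG and 0.1 units PNP. Rabbit muscle actin monomers were added to start polymerization. Once the reaction reached steady state, Pi release was read for 15 min. After path-length correction, steady-state slopes were obtained by linear fit.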

[6] = Fluorescence-monitored urea denaturation; type: physicochemical
Summary of the method: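 Full-length 6xHis-tagged wild type and mutant Srv2 were expressed in E. coli BL21-RP (DE3), purified by IMAC then Superose 6 gel filtration in 20 mM Tris pH 8.0, 50 mM NaCl, 1 mM DTT, and stored at -80°C. Unfolding was followed by fluorescence as a function of urea concentration, with fluorescence normalized.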

NBD-labeled G-actin = conditions: ref Mattila et al., 2004; cited from earlier work

Molecule: WH2 peptide: 6xHis-tagged WH2 domain of S. cerevisiae Srv2, a.a. 295-349, purified from E. coli (TPATSSDANKGGIGAVFAELNQGENITKGLKKVDKSQQTHKNPELRQSSTVSSTG; also: 6xHis tag, end not given here)
- effect on steady state critical concentration (in words) (actin; actin + WH2 versus actin alone): did not alter the steady state critical concentration for actin assembly
- steady state critical concentration for actin assembly (Cc) (actin; data not shown): 0.26 µM
- interaction with G-actin (in words) (G-actin): both WH2 peptides interacted with G-actin
- binding affinity for F-actin (in words) (F-actin [1]): Neither WH2 peptide showed any detectable binding affinity for F-actin

Molecule: 306-349: WH2 domain-containing peptide of Srv2, a.a. 306-349 (GIGAVFAELNQGENITKGLKKVDKSQQTHKNPELRQSSTVSSTG; UniProt P17555 306-349, looked up, fragment)
- interaction with G-actin (in words) (G-actin): both WH2 peptides interacted with G-actin
- binding affinity for F-actin (in words) (F-actin [1]): Neither WH2 peptide showed any detectable binding affinity for F-actin

- Kd [2]: 1400 nM
- Kd [3]: 1500 nM
Molecule: Srv2/CAP WH2 peptide (a.a. 295-349), wild type (from UniProt P17555 295-349) (domain or fragment)

Molecule: Srv2-WT: full-length 6xHis-tagged wild type yeast Srv2/CAP protein purified from E. coli
- steady state critical concentration for actin assembly (Cc) (actin; data not shown): 2.4 µM
- increase of critical concentration versus actin alone (actin; versus actin alone, data not shown): 10 fold
- Srv2 concentration of peak effect on nucleotide exchange rate ([4]; 2 μM ADP-G-actin, 5 μM Cof1, 25°C (Fig. 7A)): 300 to 400 nM
- effect on actin turnover (Pi release) (in words) (F-actin [5]; 4 μM Cof1, 0-500 nM protein): increased the rate of turnover in a concentration-dependent manner
- rate increase of actin turnover (Pi release), peak (F-actin [5]; 4 μM Cof1, Srv2 0-500 nM, 360 nm (Fig. 8A)): 4 fold
- folding / stability by urea denaturation (in words) [6]: folded correctly
- urea concentration of unfolding [6]: ~ 5 M urea

B1: profilin: Yeast profilin (Pfy1) purified from E. coli (protein, UniProt P07274 1-126, looked up)
Profilin: MSWQAYTDNLIGTGKVDKAVIYSRAGDAVWATSGGLSLQPNEIGEIVQGFDNPAGLQSNGLHIQGQKFMLLRADDRSIYGRHDAEGVVCVRTKQTVIIAHYPPTVQAGEATKIVEQLADYLIGVQY
- effect on nucleotide exchange on Cof1-bound ADP-actin, protein alone (in words) ([4]; 2 μM ADP-G-actin, 5 μM Cof1, 50 μM ε-ATP, 25°C): no detectable activity
- effect of profilin on Srv2-WT promotion of nucleotide exchange (in words) ([4]; 5 μM yeast profilin with 400 nM full-length Srv2-WT, 5 μM Cof1 (Fig. 7F)): does not enhance Srv2’s effects

B2: fragment of Srv2/CAP containing the WH2 domain (a.a. 253-373): purified fragment of Srv2/CAP from an earlier study (Mattila et al., 2004) (protein, UniProt P17555 253-373, looked up, fragment)
chain: MAQSTKNTGATSSPSPASATAAPAPPPPPPAPPASVFEISNDTPATSSDANKGGIGAVFAELNQGENITKGLKKVDKSQQTHKNPELRQSSTVSSTGSKSGPPPRPKKPSTLKTKRPPRKE
- binding affinity for NBD-labeled G-actin (in words) (NBD-labeled G-actin): no detectable binding affinity for NBD-labeled G-actin

Source: PMC2857556 (Cytoskeleton (Hoboken, N.J.), 2010)
